Measurements taken from ChEMBL document CHEMBL4196077, “Anti-inflammatory hybrids of secondary amines and amide-sulfamide derivatives” (Eur J Med Chem, 2018).
Each block holds one compound with its values, some of them ahead of it. Calls of active or inactive are those of the source. No cut-off for these calls is given here.

How the values were obtained:
[1] = target: C-X-C chemokine receptor type 4 (Homo sapiens) (UniProt P61073); assay: Inhibition of biotinylated TN14003 binding to CXCR4 in human MDA-MB-231 cells preincubated for 10 mins followed by TN14003 addition measured after 30 mins by rhodamine dye-based microscopic analysis; type: cell-based
Sequence of C-X-C chemokine receptor type 4 (Homo sapiens) (P61073 whole entry): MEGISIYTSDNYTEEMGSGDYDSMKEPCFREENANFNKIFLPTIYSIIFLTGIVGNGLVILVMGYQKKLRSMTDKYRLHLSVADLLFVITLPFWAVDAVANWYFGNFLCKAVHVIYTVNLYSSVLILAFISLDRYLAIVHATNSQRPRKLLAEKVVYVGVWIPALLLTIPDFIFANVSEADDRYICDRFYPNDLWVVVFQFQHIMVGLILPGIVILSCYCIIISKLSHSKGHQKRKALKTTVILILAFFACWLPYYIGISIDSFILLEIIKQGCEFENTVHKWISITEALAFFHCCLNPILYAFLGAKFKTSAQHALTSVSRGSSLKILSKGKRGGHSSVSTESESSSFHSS
Summary of the method: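 MDA-MB-231 cells (2×10^4, seeded two days before) exposed to compound at 1, 10, 100 or 1000 nM for 10 min at room temperature, fixed in ice-cold 4% paraformaldehyde, rehydrated in PBS, then 0.05 µg/mL biotinylated TN14003 for 30 min, streptavidin-rhodamine (1:150) 30 min. Fluorescence microscopy; EC = lowest concentration with significant reduction in rhodamine signal versus untreated.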

Mus musculus [2] = assay: Antiinflammatory activity in mouse assessed as inhibition of xylene-induced ear edema at 10 mg/kg, ip treated after 30 mins xylene administration measured after 2 hrs relative to control; type: functional
Summary of the method: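 Xylene (30 µL total, inner and outer surfaces) applied to right ear, saline to left ear; 5 mice per group. 30 min later, 10 mg/kg i.p. in 10% DMSO/90% of 45% hydroxypropyl-β-cyclodextrin in PBS; vehicle-injected controls. Sacrificed 2 h later; 7 mm ear plugs from both ears weighed, weight difference = edema; suppression % versus control group.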

[3] = target: C-X-C chemokine receptor type 4 (Homo sapiens) (UniProt P61073); assay: Inhibition of CXCR4 in human MDA-MB-231 cells assessed as decrease in CXCL12-dependent cell invasion at 100 nM after 22 hrs by hematoxylin and eosin staining based matrigel assay relative to control; type: functional
Summary of the method: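 Matrigel invasion chamber. MDA-MB-231 cells pretreated with compound (100 nM) before seeding in top chamber; 200 ng/mL CXCL12α in serum-free medium in bottom chamber as chemoattractant. 22 h in humidified incubator; non-invading cells swabbed off, invaded cells fixed in methanol, H&E stained and counted; inhibition relative to untreated invasion.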

[4] = target: C-X-C chemokine receptor type 4 (Homo sapiens) (UniProt P61073); assay: Potency index, ratio of AMD3100 EC to compound EC for inhibition of biotinylated TN14003 binding to CXCR4 in human MDA-MB-231 cells; type: functional, cell-based
MCF-10A = assay: Cytotoxicity against human MCF10A cells assessed as reduction in cell viability at 10 uM after 24 hrs by MTT assay; type: cell-based
Summary of the method: (§1)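 MTT-type viability assay: cells seeded at 3000/well, grown 24 h at 37 °C, then exposed to compound for 24 h at 37 °C. CellTiter 96AQ reagent added for 2 h, absorbance read at 490 nm; compared with vehicle control.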

Mus musculus [5] = assay: Antiinflammatory activity in mouse assessed as inhibition of xylene-induced thickness of ear at 10 mg/kg, ip treated after 30 mins xylene administration measured after 2 hrs; type: functional, organism-based
[6] = Half life in nude mouse plasma at 30 mg/kg, iv administered as single dose by HPLC analysis; type: ADME, organism-based
Summary of the method: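 Nude mice (~20 g), anaesthetized with ketamine (90 mg/kg)/xylazine (4.5 mg/kg), given single 30 mg/kg i.v. dose in 10% DMSO/90% of 45% hydroxypropyl-β-cyclodextrin in PBS. Orbital sinus blood at 0, 5, 20, 50 min; centrifuged 13000 g, 4 °C, filtered (10000 NMWL). Filtrate HPLC on C18, acetonitrile–water (0.1% TFA) 50:50, 254 nm; half-life from peak areas.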

[7] = target: C-X-C chemokine receptor type 4 (Homo sapiens) (UniProt P61073); assay: Inhibition of CXCR4 in human MDA-MB-231 cells assessed as decrease in CXCL12-induced p44 phosphorylation at 0.1 nM by Western blot analysis; type: functional, cell-based
[8] = target: C-X-C chemokine receptor type 4 (Homo sapiens) (UniProt P61073); assay: Inhibition of CXCR4 in human MDA-MB-231 cells assessed as decrease in CXCL12-induced Akt phosphorylation by Western blot analysis; type: functional, cell-based
Mus musculus [9] = assay: Antiinflammatory activity in mouse assessed as inhibition of xylene-induced swollen volume of ear at 10 mg/kg, ip treated after 30 mins xylene administration measured after 2 hrs; type: functional, organism-based
[10] = Half life in human plasma; type: ADME
MDA-MB-231 = assay: Cytotoxicity against human MDA-MB-231 cells assessed as reduction in cell viability at 10 uM after 24 hrs by MTT assay; type: cell-based; settings: mda-mb-231, 24 h; summary of the method: as §1

SMILES: O=C(NCc1ccc(CNS(=O)(=O)c2ccccc2Cl)cc1)c1ccc(CNc2ncccn2)cc1
EC [1]: 1000 nM

SMILES: O=C(NCc1ccc(CNS(=O)(=O)c2cccc3ccccc23)cc1)c1ccc(CNc2ncccn2)cc1
EC [1]: 1000 nM

SMILES: O=C(NCc1ccc(CNS(=O)(=O)c2cccnc2)cc1)c1ccc(CNc2ncccn2)cc1
EC [1]: > 1000 nM

SMILES: O=C(NCc1ccc(CNS(=O)(=O)c2cccc(Cl)c2)cc1)c1ccc(CNc2ncccn2)cc1
Ratio [4]: 1000 | EC [1]: 1 nM | inhibition [3]: 88% | inhibition (Mus musculus [2]): inactive

SMILES: O=C(NCc1ccc(CNS(=O)(=O)c2ccc3c(c2)CCO3)cc1)c1ccc(CNc2ncccn2)cc1
EC [1]: 1000 nM

SMILES: O=C(NCc1ccc(CNS(=O)(=O)c2cccc(C(F)(F)F)c2)cc1)c1ccc(CNc2ncccn2)cc1
EC [1]: 1000 nM

SMILES: Cc1cccc(S(=O)(=O)NCc2ccc(CNC(=O)c3ccc(CNc4ncccn4)cc3)cc2)c1
EC [1]: 100 nM

SMILES: O=C(NCc1ccc(CNS(=O)(=O)c2ccccc2F)cc1)c1ccc(CNc2ncccn2)cc1
EC [1]: 1000 nM

SMILES: Cc1ccccc1S(=O)(=O)NCc1ccc(CNC(=O)c2ccc(CNc3ncccn3)cc2)cc1
Ratio [4]: 100 | EC [1]: 10 nM

Continued, in another order:

EC [1]: 100 nM
SMILES: O=C(NCc1ccc(CNS(=O)(=O)c2ccc(F)c(F)c2)cc1)c1ccc(CNc2ncccn2)cc1
inhibition (Mus musculus [2]): inactive

EC [1]: 1000 nM
SMILES: O=C(NCc1ccc(CNS(=O)(=O)c2ccc(-c3ccc(F)cc3)cc2)cc1)c1ccc(CNc2ncccn2)cc1

EC [1]: 1000 nM
SMILES: O=C(NCc1ccc(CNS(=O)(=O)c2ccc([N+](=O)[O-])cc2)cc1)c1ccc(CNc2ncccn2)cc1

EC [1]: 100 nM
SMILES: Cc1ccc(S(=O)(=O)NCc2ccc(CNC(=O)c3ccc(CNc4ncccn4)cc3)cc2)cc1
inhibition [3]: 87% | inhibition in vivo at 10 mg/kg (Mus musculus [2]): 37%

EC [1]: 100 nM
SMILES: O=C(NCc1ccc(CNS(=O)(=O)c2ccc(Cl)cc2)cc1)c1ccc(CNc2ncccn2)cc1
inhibition in vivo at 10 mg/kg (Mus musculus [2]): 30%

Ratio [4]: 1000 | EC [1]: 1 nM | half-life [6]: 0.333 h | inhibition [7]: Active | inhibition [8]: Dose-dependent effect | half-life [10]: 2.5 h
SMILES: O=C(NCc1ccc(CNS(=O)(=O)c2ccccc2)cc1)c1ccc(CNc2ncccn2)cc1
Activity (MCF-10A): Non-Toxic | inhibition (Mus musculus [5]): Active | inhibition in vivo at 10 mg/kg (Mus musculus [2]): 67% | inhibition (Mus musculus [9]): Active | Activity (MDA-MB-231): Non-Toxic

EC [1]: 1000 nM
SMILES: O=C(NCc1ccc(CNS(=O)(=O)c2cccc(F)c2)cc1)c1ccc(CNc2ncccn2)cc1

EC [1]: > 1000 nM
SMILES: O=C(NCc1ccc(CNS(=O)(=O)c2ccc(F)cc2)cc1)c1ccc(CNc2ncccn2)cc1
